Screening results (PubChem BioAssay)
Shown are actives, neighbours in structure and some others; about 5.3% of the full set was active somewhere.
Cav3 T inh = Cav3.2 calcium influx blockers – cell-based, Fluo-4 calcium fluorescence, FDSS, MLSMR library, primary screen. Cav3.2-expressing cells; active compounds read low. B-score at 10 µM. actives 4% (n = 100,000);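 active = single-dose well whose peak fluorescence ratio is a statistical outlier from its plate by either plate-standardised score or position-corrected B-score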
Plk1 PBD FP = Plk1 polo box domain binding inhibitors, primary screen, biochemical, fluorescence polarization. Serine/threonine-protein kinase PLK1 (Homo sapiens), P53350. Plk1 PBD phosphopeptide binding. inhibition, %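 (tested at about 20 µM)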. actives 0.13% (n = 97,000). AID 693, 2007; in the data active = inhibition above about 34%, passing the limit was not always enough
FAK blocker = FAK kinase inhibitors, primary screen, biochemical; inhibition, %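 (tested at 7 µM)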; biochemical FAK kinase activity assay; actives 0.84% (n = 97,000); AID 727, 2007; Focal adhesion kinase 1 (Homo sapiens), Q05397; in the data active = inhibition above about 19%;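 note: 0% = DMSO and 100% = reference compound high control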
Target sequence (Q05397 whole entry, looked up): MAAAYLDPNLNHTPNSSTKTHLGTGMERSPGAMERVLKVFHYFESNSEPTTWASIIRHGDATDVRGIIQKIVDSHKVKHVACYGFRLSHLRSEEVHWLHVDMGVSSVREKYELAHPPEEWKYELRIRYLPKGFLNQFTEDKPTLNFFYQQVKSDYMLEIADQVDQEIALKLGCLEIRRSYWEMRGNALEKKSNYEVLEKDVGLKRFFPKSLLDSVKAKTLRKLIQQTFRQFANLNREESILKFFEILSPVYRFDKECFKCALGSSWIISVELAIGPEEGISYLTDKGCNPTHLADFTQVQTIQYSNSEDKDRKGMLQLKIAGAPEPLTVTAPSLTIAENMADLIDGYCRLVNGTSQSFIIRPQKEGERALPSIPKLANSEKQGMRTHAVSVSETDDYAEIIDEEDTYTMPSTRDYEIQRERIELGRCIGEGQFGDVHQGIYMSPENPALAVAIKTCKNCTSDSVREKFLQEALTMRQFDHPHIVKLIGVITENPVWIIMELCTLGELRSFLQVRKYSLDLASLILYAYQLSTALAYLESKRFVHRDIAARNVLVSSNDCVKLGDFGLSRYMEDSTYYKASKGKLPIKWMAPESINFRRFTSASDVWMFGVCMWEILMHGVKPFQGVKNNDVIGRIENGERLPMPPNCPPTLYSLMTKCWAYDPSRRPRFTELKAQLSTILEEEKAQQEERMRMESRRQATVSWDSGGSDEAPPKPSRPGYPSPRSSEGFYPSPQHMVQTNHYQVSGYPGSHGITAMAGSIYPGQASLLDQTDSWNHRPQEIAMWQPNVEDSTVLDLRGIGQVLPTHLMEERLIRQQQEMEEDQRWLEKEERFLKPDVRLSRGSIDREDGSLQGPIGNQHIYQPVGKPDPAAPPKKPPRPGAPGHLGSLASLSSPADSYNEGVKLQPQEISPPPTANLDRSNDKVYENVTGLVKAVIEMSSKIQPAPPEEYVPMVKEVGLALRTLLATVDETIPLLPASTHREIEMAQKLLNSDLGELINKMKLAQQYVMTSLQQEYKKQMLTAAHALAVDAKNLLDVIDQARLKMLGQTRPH
Rev-RRE block = HIV-1 Rev-RRE binding inhibitors, primary screen, biochemical, FRET, protein-RNA interaction | actives 0.79% (n = 97,000) | Rev peptide-RRE RNA binding | inhibition, % at 8 µM | P05866;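 active = inhibition above the screen-wide mean plus 3 SD, cut at about 35% in these data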;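 note: 0% = median DMSO wells and 100% = median Neomycin B control wells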
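Assay system: Rev peptide and RRE RNA, both fluorescently labelled; times: 5 min preincubation and 15 min binding, 25 °C; detection: FRET, ex 480 nm, em 540 and 671 nm; read-out basis: % inhibition from 671/540 nm acceptor-to-donor ratio, scaled between controls; benchmarks: DMSO low control, neomycin B high control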
EphB4 ephrin blk = EphB4-ephrin-B2 interaction antagonists, primary screen, biochemical, TNYL-RAW peptide probe, fluorescence polarization. Ephrin type-B receptor 4 (Homo sapiens), P54760. EphB4 LBD / TNYL-RAW-Alexa532 peptide. actives 0.15% (n = 97,000). inhibition, % at 7 µM;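 active = inhibition above the screen-wide mean inhibition plus 3 SD, cut at about 15% in these data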;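 note: 0% = DMSO wells and 100% = excess unlabeled TNYL-RAW peptide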
PLK1 kinase inh = human PLK1 kinase inhibitors, primary screen, biochemical, TR-FRET | AID 619, 2007 | actives 0.53% (n = 97,000) | recombinant PLK1 kinase, TR-FRET peptide phosphorylation | Serine/threonine-protein kinase PLK1 (Homo sapiens), P53350 | inhibition, % at 10 µM;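 active = inhibition of 50% or more in the single-concentration screen; inactive = inhibition below 50%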;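 note: 0% = DMSO max control and 100% = H-89 dihydrochloride min control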
Numbers without * were called inactive; . = no result given; [ ] = dose if it differs, or a comment.

SMILES | Cav3 T inh | Plk1 PBD FP | FAK blocker | Rev-RRE block | EphB4 ephrin blk | PLK1 kinase inh
Cc1ccc(-c2nnn(CC(=O)N(c3ccccc3F)C(C(=O)NCC3CCCO3)c3c[nH]c4ccccc34)n2)cc1 (centres undefined) | -7.07* | -6.1 | 4.7 | -2.5 | -3.9 | -6.0
COc1cccc(-c2cnc(NCc3cc(Cl)ccc3O)n2C)c1 | -4.28* | 24.9 | 6.5 | -0.2 | -5.2 | 3.9
O=C(Nc1ccccc1)C1C2CCC3C(CCC21)C3(Cl)Cl (centres undefined) | -2.5 | 7.8 | 16.8 | 1.8 | -1.6 | -6.3
COc1ccc(CNC(=O)Oc2ccccc2)cc1Cl | -5.19* | -17.7 | -1.9 | 6.5 | 4.8 | 3.5
O=C(Nc1ccccc1N1CCCC1)c1ccco1 | -1.29 | -7.0 | 2.0 | 1.8 | -7.3 | -9.2
CCN(c1cccc(C(F)(F)F)c1)S(=O)(=O)c1ccc2c(c1)CCN2C(=O)C1CC1 | -4.7* | -31.3 | -0.2 | 9.8 | 3.2 | -4.4
CCC(=O)Nc1cc(C(=O)OC(C(=O)c2ccc(C)c(C)c2)c2ccccc2)ccc1C (centres undefined) | -3.78 | -21.5 | 0.5 | 1.5 | -4.5 | -10.9
CC(C)N(Cc1nc(-c2ccc(Cl)cc2)no1)C(=O)CCCN1C(=O)c2ccccc2C1=O | -5.01* | -6.4 | 8.8 | 4.6 | 1.6 | 53.8*
CC(O)Cc1cn([C@@H](CCCCNC(=O)OC(C)(C)C)C(=O)N2CCN(C(=O)OC(C)(C)C)CC2)nn1 (some centres undefined) | -0.626 | . | . | . | . | .
Cc1ccc(OCc2nnc(SCc3nc4ccccc4[nH]3)n2Cc2ccco2)cc1 | -8.45* | 0.3 | 3.3 | 8.1 | -6.4 | 1.1
C/C(=N\NC(=O)CC1N=C(Cc2ccccc2)NNC1=O)c1ccccc1 (centres undefined) | 0.746 | -8.8 | 3.6 | 4.4 | 5.5 | -3.3
N#Cc1cccc(NC(=O)CSc2ccccc2)c1 | -0.305 | 0.5 | 1.6 | 2.5 | 2.0 | -1.2
COC(C[C@@H](O)[C@H](C)[C@@H](O)COCc1ccccc1)OC | 0.313 | . | . | . | . | .
Cc1nn(Cc2ccc(Cl)cc2)c(C)c1NC(=O)CSc1nc2c(c(C(F)(F)F)n1)CCc1ccccc1-2 | -3.9* | 6.3 | 12.0 | 2.7 | 2.8 | -23.5
O=C1c2cccc3c(N4CCCCC4)ccc(c23)C(=O)N1c1ccc(Cl)cn1 | . | -90.6 | 3.6 | 120.9*[fluorescence artefact?] | -4.1 | -20.4
O=C(Nc1ccccc1)c1ccc(N2CCN(c3ccccc3)CC2)c(S(=O)(=O)N2CCOCC2)c1 | -5.98* | -12.4 | 1.1 | 1.9 | 3.6 | -10.4
CCOC(=O)c1c(NC(=O)CSc2nnc3c(n2)[nH]c2ccccc23)sc2c1CCN(C)C2 | 0.822 | -21.0 | 19.6* | 12.6 | -6.6 | 0.7
CCCc1nc2oc3cc(OC)ccc3c(=O)c2c(=O)n1Cc1ccco1 | 1.16 | -12.7 | 4.2 | 11.6 | -12.2 | -15.2
O=c1c2ccccc2nc(N2CCN(c3ccccc3)CC2)n1Cc1ccccc1 | -5.38* | 1.9 | 1.9 | 6.6 | -10.3 | -9.0
Cc1ccccc1N1CCN(c2ncnc3c2cnn3Cc2ccc(Cl)cc2)CC1 | -4.63* | -21.5 | 7.8 | 6.1 | -9.8 | -4.2
COc1ccc2[nH]c(-c3ccc(C)cc3)cc(=O)c2c1 | 0.0488 | . | . | . | . | .
Cc1ccc(Cl)cc1N1CCN(C(=O)c2cc3c(=O)n(C)c4ccccc4c3n2C)CC1 | -1.27 | 0.7 | 1.0 | 4.8 | 1.8 | -3.6
CCSc1nnc(NC(=O)c2cccs2)s1 | 1.06 | . | . | . | . | .
COc1cccc(-c2nnc3sc(-c4ccccc4)nn23)c1 | -0.000926 | . | . | . | . | .
CCN(CC)c1ccc(C=Nc2ccc(C)cc2)c(O)c1 | -2.21 | 0.5 | 2.4 | 6.0 | -9.9 | -14.2
SMILES | Cav3 T inh | Plk1 PBD FP | FAK blocker | Rev-RRE block | EphB4 ephrin blk | PLK1 kinase inh
Cc1nnc(SCC(=O)Nc2nsc(-c3ccccc3)n2)s1 | -0.0214 | 5.8 | -1.6 | 6.5 | 6.1 | 12.8
Cc1ccc(NCc2nnc(SCC(=O)Nc3ncc(C)s3)n2CC2CCCO2)c(C)c1 (centres undefined) | -4.51* | 0.0 | 2.0 | 1.6 | -5.7 | -0.4
CC(=O)SCC(Cc1ccccc1)C(=O)NCC(=O)OCc1ccccc1 (centres undefined) | -5.21* | . | . | . | . | .
Cc1[nH]nc2c1C(c1ccc(-c3ccccc3C#N)o1)C(C#N)=C(N)O2 (centres undefined) | -4.41* | -12.7 | 11.2 | 9.4 | 0.9 | 49.9
O=C1CCC2(C(=O)O)Sc3ccccc3N12 (centres undefined) | 0.126 | -27.0 | 1.0 | 6.1 | -0.8 | -6.8
CCOC(=O)c1cc(CC)sc1NC(=O)c1cc(OC)c(OC)c(OC)c1 | -0.026 | -10.9 | 2.1 | -1.0 | -3.8 | -2.7
c1nc(NCCN2CCOCC2)c2c3c(sc2n1)CCCCC3 | 1.42 | 7.9 | 6.7 | 8.7 | 2.0 | -2.0
CC1(C)C(C=C(Cl)Cl)C1C(=O)N1CCN(c2ccccc2)CC1 (centres undefined) | -4.93* | 15.1 | -0.9 | 3.8 | 0.0 | -9.4
Cc1ccc(-n2nnnc2SCC(=O)Nc2ccccc2N2CCCCC2)cc1C | -4.09* | -5.8 | 2.1 | 14.9 | 5.5 | -3.6
CC(C)CNC(=O)c1ccc(COc2ccc(Cl)cc2Cl)o1 | -4.51* | 4.2 | 0.5 | 11.5 | 1.7 | -8.0
O=C(CSc1nc2ccccc2o1)NC(=O)NCc1ccccc1 | -6.52* | -12.1 | 1.0 | 5.2 | -5.0 | 1.4
CCCCN(CCCC)S(=O)(=O)c1ccc(C(=O)Nc2nnc(CSC)o2)cc1 | -3.13* | -4.1 | 1.6 | 14.9 | 0.3 | -13.5
CCOc1ccc(N(CC(=O)NCc2cccs2)S(=O)(=O)c2c(C)noc2C)cc1 | -2.08 | -14.0 | -1.9 | 5.0 | -2.1 | -1.1
O=C(CSc1nc2ccccc2o1)Nc1ccccc1N1CCCCCC1 | -6.58* | -1.9 | -6.6 | 0.9 | -5.8 | 3.6
CCOc1ccccc1C1NC(=O)NC(C)=C1C(=O)OC1CCCC1C (centres undefined) | -5.27* | -17.2 | 2.7 | 6.0 | 9.7 | -2.0
O=C1Nc2ccccc2C12Nc1ccccc1-c1nc3ccccc3n12 (centres undefined) | -4.8* | -16.1 | 2.6 | 8.1 | -4.6 | -1.3
CCCCN(NC(C)=O)c1nc(Cl)nc(NC(C)C)n1 | 0.792 | -5.3 | -1.7 | 0.4 | -1.9 | -10.4
C=C(CC)C(=O)c1ccc(OCC(=O)O)c(Cl)c1Cl | 1.72 | . | . | . | . | .
CCOC(=O)Cc1cnc(NC(=O)Cn2nnc(-c3ccc(OCC)cc3)n2)s1 | -7.21* | -2.8 | -3.7 | 9.7 | -2.2 | -6.4
O=S(=O)(c1ccc(Oc2ccc(Br)cc2)cc1)N1CCOCC1 | -1.61 | 0.0 | -0.1 | 8.0 | 5.6 | -5.7
Cc1ccc(Sc2ncccc2COC(=O)Nc2c(C)cccc2C)cc1 | -5.53* | -23.8 | -4.2 | 8.1 | 0.2 | -6.0
Cc1oc(-c2ccccc2Cl)nc1Cn1cccc1C1=NC(c2ccccc2)CO1 (centres undefined) | -6.71* | -18.0 | -2.7 | 5.8 | 1.7 | -10.8
C=CCOC(=O)C1=C[C@@H](c2csc3ccccc23)[C@H](CCCO)[C@@H](OCC)O1 | -1.09 | . | . | . | . | .
O=C1c2ccccc2C(=O)N1CCCCN(C(=O)c1ccco1)c1ccc(Cl)cc1 | -8.47* | 0.3 | -4.1 | -1.8 | -1.7 | -17.1
